OX1R antag-1 – OX1R (HCRTR1) antagonists, primary screen, fluorescence, CHO/OX1R cells, Fluo-8 calcium, orexin A; Fluo-8 calcium fluorescence; Orexin/Hypocretin receptor type 1 (Homo sapiens), O43613; inhibition, % at 5 µM; 330,000 compounds, 0.43% hits; AID 434989, 2010;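 active = inhibition above its plate's threshold, mean inhibition of all tested compounds on the plate plus 3 SD, cut at about 37% in these data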
CHO parental Ca – ATP-evoked calcium signal inhibitors, parental CHO, primary screen, counter-screen for OX1R antagonist project, cell-based, fluorescence, Fluo-8 calcium dye | AID 463079, 2010 | inhibition, % at 5.6 µM | 330,000 compounds, 0.63% hits | parental CHO-K1, ATP-induced calcium, Fluo-8 fluorescence;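 active = inhibition above that plate's mean sample inhibition plus 3 SD, cut at about 26% in these data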
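Assay system – parental CHO cells · Reagent – ATP stimulus · Detection – intracellular calcium via Fluo-8 no-wash fluorescent dye · Evaluation – percent inhibition of ATP-evoked calcium rise, normalized to controls · Controls – ATP wells versus no-ATP DMSO wells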
TAAR1 ag – human TAAR1 agonists, primary screen, Fluo-8 calcium fluorescence, CHO RD-HGA16 cells | AID 624467, 2012 | 360,000 compounds, 0.99% hits | activation, % at 3 µM | vehicle wells 0%, saturating PEA agonist 100%;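 active = activation above the mean activation of all test compounds in the run plus 3 SD, cut at about 38% in these data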
Target sequence (Q96RJ0 whole entry, looked up): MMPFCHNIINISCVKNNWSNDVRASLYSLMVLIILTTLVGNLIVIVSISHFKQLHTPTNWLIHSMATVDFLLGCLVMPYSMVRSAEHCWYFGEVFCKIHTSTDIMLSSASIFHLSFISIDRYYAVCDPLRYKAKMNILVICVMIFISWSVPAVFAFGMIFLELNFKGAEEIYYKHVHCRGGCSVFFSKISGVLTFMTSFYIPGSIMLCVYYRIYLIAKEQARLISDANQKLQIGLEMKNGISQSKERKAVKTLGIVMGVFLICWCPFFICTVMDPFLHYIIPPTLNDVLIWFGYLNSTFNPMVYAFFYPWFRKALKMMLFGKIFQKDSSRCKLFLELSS
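Assay system: CHO-derived RD-HGA16 cells with stable Gα16 and human TAAR1; timing: 17-24 h seeding, 75 min 37 °C dye, 30 min RT; read-out: % activation from peak over basal fluorescence ratio, DMSO-to-PEA scaled; measured by: kinetic Fluo-8 calcium fluorescence; benchmarks: low control DMSO, high control PEA (EC100); doses: 3 µM single concentration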
TAAR1 antagonist – human TAAR1 antagonists, primary screen, Fluo-8 calcium fluorescence, CHO RD-HGA16 cells; Trace amine-associated receptor 1 (Homo sapiens), Q96RJ0; antagonist; inhibition, % at 3 µM; 360,000 compounds, 1.5% hits; AID 624466, 2012;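 active = inhibition above a per-plate cutoff, the mean inhibition of test compounds on that plate plus 3 SD, cut at about 49% in these data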
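Material: RD-HGA16 CHO cells with stable hTAAR1 and Gα16; Dosing: single nominal final test compound concentration of 3 µM; Schedule: seeding 17-24 h prior, 75-min 37 °C, 30-min RT dye loading; Detection: kinetic Fluo-8 calcium fluorescence measurement; Measure: % inhibition from peak post-agonist over basal fluorescence ratio; Benchmarks: vehicle and agonist controls.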
GalR3 antagonist – GalR3 antagonists in HEK293 cells, primary screen, cell-based, fluorescence readout; Galanin receptor type 3 (Homo sapiens), O60755; HEK293 GalR3-CNG cAMP membrane potential fluorescence; galR3 body fused to GalR1 C-terminus; inhibition, % at 3 µM; 360,000 compounds, 0.44% hits; AID 651719, 2012;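 active = inhibition above the screen-wide average plus 3 SD, cut at about 13% in these data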;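 note: forskolin and galanin both at EC90 stimulate the cells; cAMP rise reported by CNG channel membrane potential dye signal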
Target sequence (O60755 1-299 limits assumed): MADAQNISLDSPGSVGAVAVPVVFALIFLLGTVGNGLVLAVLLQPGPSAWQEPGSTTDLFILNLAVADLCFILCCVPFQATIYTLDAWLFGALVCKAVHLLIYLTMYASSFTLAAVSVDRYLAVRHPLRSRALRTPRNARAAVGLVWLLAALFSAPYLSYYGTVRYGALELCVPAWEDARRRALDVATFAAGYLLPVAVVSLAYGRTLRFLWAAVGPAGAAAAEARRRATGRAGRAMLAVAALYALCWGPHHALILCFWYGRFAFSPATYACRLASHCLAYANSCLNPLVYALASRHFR
OX1R antag-2 – antagonists of human orexin 1 receptor (OX1R); 330,000 compounds, 1.8% hits; inhibition, % at 6.6 µM; Orexin/Hypocretin receptor type 1 (Homo sapiens), O43613; AID 485270, 2010; OX1R-expressing cells, FRET antagonist read-out; in the data active = inhibition mostly above about 38%, no sharp cut-off; inactive = mostly below about 40%
Numbers stand for hits; i = inactive; nt = no result given. Most compounds without a hit are left out; they make up all but 4.3% or so of the library.

SMILES	OX1R antag-1	CHO parental Ca	TAAR1 ag	TAAR1 antagonist	GalR3 antagonist	OX1R antag-2
CC1=CC2=NC(=O)/C(=C\c3cc(C)n(-c4ccccc4F)c3C)C(=N)N2O1	i	i	i	i	i	i
Cc1cc(/C=C2\C(=N)N3N=CSC3=NC2=O)c(C)n1Cc1ccccc1	i	i	i	i	i	i
COc1ccc2nc(NC(=O)Nc3ccccc3OC)sc2c1	i	i	i	i	i	66
N=c1c(C(=O)NC2CCCCC2)cc2c(=O)n3ccccc3nc2n1CC1CCCO1 (stereo not drawn)	i	i	i	i	i	60
Cc1ccc(C(Nc2ccccc2)c2ccc3ccc(C)nc3c2O)c(C)c1 (stereo not drawn)	nt	nt	i	i	i	nt
CC(CC(=O)N1CCN(c2ccccc2)CC1)S(=O)(=O)c1ccc2c(c1)NC(=O)CO2 (stereo not drawn)	i	i	i	53.4	i	i
COc1ccc2[nH]c3c(c2c1)CCN1C(=O)C(CC(=O)NC/C=C(\C)CCC=C(C)C)C[C@H](C(=O)N2CCCCC2)[C@@]31C (stereo partly drawn)	51	i	nt	nt	nt	i
Cc1cc(Cl)ccc1NC(=O)CSc1nnc(-c2ccncc2)n1Cc1ccco1	i	i	i	i	i	i
Cc1ccc2oc(-c3cccc(NC(=O)c4ccccn4)c3)nc2c1	i	i	i	i	i	68.0
c1ccc2[nH]c3cc4ncnc4cc3nc2c1	i	i	i	i	i	70
Cc1nnc(-c2ccccc2)c[n+]1[O-]	i	i	i	i	i	56.2
COc1ccc(NC(=O)Nc2ccc3nc([C@@H]4O[C@H](CO)[C@@H](O)[C@H](O)[C@H]4O)[nH]c3c2)cc1OC1CCCC1	nt	nt	i	i	i	nt
CC(NC(=O)c1cc([N+](=O)[O-])cc([N+](=O)[O-])c1)c1ccc(-n2ccnc2)cc1 (stereo not drawn)	i	i	i	i	i	63.8
COc1cccc(NC(=O)CN(C)C(=O)CSc2nc3ccccc3s2)c1	i	i	i	i	i	53.7
COc1ccccc1CCn1cnc(-c2ccccc2OC)c1CC(C)C	nt	nt	i	i	i	nt
COC(=O)C1=C(C)N(Cc2cccc(C(F)(F)F)c2)C(=NCc2ccc3c(c2)OCO3)NC1c1cccc(Cl)c1 (stereo not drawn)	nt	nt	i	i	i	nt
Cc1ccc(/C=N/NC(=O)c2nnn(-c3nonc3N)c2C(C)C)o1	i	i	37.7	i	i	i
C[C@@]12C(=O)N(c3ccccc3)C(=O)N1[C@@H]1c3ccccc3OC[C@@H]1[C@H]2c1ccccc1	i	i	i	55	i	i
O=C(COC(=O)c1cccc(C(F)(F)F)c1)NCc1ccccc1	i	49	i	i	i	i
CC1(C(=O)NS(=O)(=O)C2CC2)CCN(C(=O)CSc2ccccc2)C1 (stereo not drawn)	nt	nt	i	i	i	nt
COc1ccc(-c2cc(C(=O)N3CCN(c4ccccc4O)CC3)c3ccccc3n2)cc1	i	i	i	62.4	i	i
Nc1[nH]c(=O)nc(Nc2ccccc2)c1N=O	i	i	i	i	i	55
COc1ccc(Oc2nc3c(c(=O)n(C)c(=O)n3C)n2Cc2cccc(OC)c2)cc1	i	i	i	i	i	i
COc1ccc(-c2nc3ccccn3c2CN2CCN(c3ccccc3F)CC2)cc1	i	i	i	i	i	i
O=[N+]([O-])c1cccnc1Sc1ccc(F)cc1	i	i	i	i	i	i
SMILES	OX1R antag-1	CHO parental Ca	TAAR1 ag	TAAR1 antagonist	GalR3 antagonist	OX1R antag-2
Cc1cc(C)c(OCC(=O)Nc2ccc3c(c2)OCO3)cc1C	i	44	i	i	i	i
COC(=O)c1ccc(COC(=O)CCNS(=O)(=O)c2ccc(C)c(C)c2)cc1	nt	nt	i	i	i	nt
CCCCn1c(N)c(N(CC(C)C)C(=O)c2ccc(F)c(S(=O)(=O)N3CCOCC3)c2)c(=O)[nH]c1=O	i	i	i	i	i	i
COc1ccc(Sc2cccc3c2S(=O)(=O)N([C@H](C)c2ccccc2)C[C@@H](COCc2ccccc2)O3)cc1OC	nt	nt	i	i	i	nt
O=C(O)CCn1c(SCc2cccc3ccccc23)nc2ccccc21	i	i	i	i	i	68
CCc1cc(Cn2nc(-c3ccccc3)cc2C(=O)NCCOC)on1	i	i	i	i	i	i
CC(C)C[C@H](NC(=O)c1ccc(Cl)c(Cl)c1)C(=O)N1CCC[C@H]1C(=O)NCc1ccccc1	nt	nt	i	i	i	nt
CC1=NNC(=O)/C1=C\c1cn(-c2ccccc2)nc1-c1ccc(Cl)cc1	53	37	i	i	21	i
Cc1c(C(=O)O)cccc1-c1ccc(/C=C2\SC(=O)NC2=O)o1	i	i	i	i	i	56
CC1CCc2[nH]c3ccc(C(=O)N(C)CC(=O)Nc4ccccc4Cl)cc3c2C1 (stereo not drawn)	nt	nt	i	i	i	nt
Cc1cccc(C)c1NC(=O)C1c2ccccc2OCC(=O)N1Cc1cccnc1 (stereo not drawn)	nt	nt	i	i	i	nt
CCN(CC)c1ccc(NC2=C(Cl)C(=O)c3ccccc3C2=O)cc1	i	i	nt	nt	nt	i
CC12CCC(=O)C=C1CCC1C2CCC2(C)C1CC1C3C(=O)N(Cc4ccccc4)C(=O)C3CC(=O)C12 (stereo not drawn)	nt	nt	i	i	i	nt
Cc1ccc(SCc2c(C(=O)N/N=C/c3ccccc3)nnn2-c2nonc2N)cc1	i	i	i	i	i	i
COc1ccc(OCC(=O)Nc2ccc(N3CCN(C(=O)c4ccccc4)CC3)c(Cl)c2)cc1	i	43	i	i	i	i
CN(C)c1ccc2nc3c(=O)[nH]c(=O)nc-3n(CC(O)C(O)C(O)CO)c2c1 (stereo not drawn)	i	i	i	i	i	74
Cc1cccc(OCCSc2nc3c([nH]2)c(=N)ncn3Cc2ccccc2)c1	i	i	i	56	i	i
O=C(O)CN1C(=O)S/C(=C\c2cccnc2)C1=O	i	i	i	i	i	i
COc1cc(-c2cc(C(=O)N3CCN(c4ccccn4)CC3)c3ccccc3n2)cc(OC)c1OC	i	i	i	49.7	i	i
CN(C)CCNc1nc2sc3c(c2c(=O)n1CCc1ccccc1)CCCCC3	i	i	40	i	i	i
CCc1nc2ccc(C(=O)NC3CCN(Cc4ccccc4)CC3)cn2c1N(C)Cc1ccc(N(C)C)cc1	nt	nt	i	i	i	nt
O=S(=O)(NCc1csc(-c2cccnc2)n1)c1cccs1	i	i	i	i	nt	i
CC(=O)NCCC(=O)Nc1ncc(S(=O)(=O)c2ccc([N+](=O)[O-])cc2)s1	i	i	i	i	i	66

Screens: PubChem BioAssay, The Scripps Research Institute Molecular Screening Center
